High-throughput results from PubChem.
Yeast lifespan up: extends the lifespan of yeast | S. cerevisiae growth with nicotinamide, OD615; deaD strain in restrictive glucose medium | inhibition of the nicotinamide effect, % at 10 µM | hit rate 0.68% among 130,000;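 active = inhibition above a set limit, placed 3 SD over the median of all compounds, cut at about 26% in these data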;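 also: 0% = nicotinamide-treated wells and 100% = cells grown without nicotinamide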
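Buffer or medium: CSMM-D glucose medium, restrictive; test system: modified budding yeast, DeaD strain; compound: single dose 10 µM compound, 0.25% DMSO; schedule: culture preincubation 4 h, compound exposure 48 h, both 30 °C; detection: optical density (absorbance) at 615 nm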
Measles CPE: protection of cells from measles virus. Measles virus-infected cells, CPE protection, absorbance. hit rate 1.5% among 140,000. protection (pct of control), % at 4 µM; in the data active = protection mostly above about 24%, no sharp cut-off; inactive = mostly below about 26%
SDO1 yeast rescue: compounds rescuing growth of sdo1-depleted yeast, bone marrow failure model; AID 817; S. cerevisiae sdo1-depleted JHY4D growth rescue, OD600 30 h; stronger effect = higher value; pdr5 snq2 efflux-pump mutant strain; hit rate 0.21% among 140,000; z-score at 10 µM;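 active = z-score above 3 at both the 24 hr and the 30 hr optical density reads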;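 also: z-score against mean and SD of all compound wells on the same plate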
RAM inhibit: yeast RAM network inhibition; inhibition, % at 50 µM; hit rate 1.8% among 190,000; S. cerevisiae dse1pr::URA3 reporter, 5-FOA growth OD615, 2 d; analog-sensitive cbk1-as2 kinase mutant strain;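 active = inhibition above a set limit, 3 SD over mean compound inhibition, cut at about 8.4% in these data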;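 also: 0% = DMSO-only wells with no growth and 100% = 10 µM 1-NA-PP1 full growth; inhibition rescues growth on 5-FOA so higher OD means more RAM inhibition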
BB579 growth dn: yeast BB579 growth reduction in restrictive medium; inhibition, % at 10 µM; S. cerevisiae BB579 growth, OD615, 48 h; hit rate 0.51% among 140,000;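 active = inhibition above a set limit, 3 SD over the mean compound inhibition, cut at about 44% in these data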
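Test system: S. cerevisiae DeaD strain BB579 yeast; Medium: restrictive CSMM-D medium; Compound: one dose, 10 µM compound with 0.25% DMSO; Incubation: 4 h cell preincubation, 48 h compound exposure, 30 °C humidified; Signal: OD at 615 nm; Benchmarks: amphotericin B at 10 µg/mL as positive control.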
Active calls of the source: *; nt = no result shown. This is a sample that favours compounds with a hit; in the whole collection about 3.8% have one here.

SMILES | Yeast lifespan up | Measles CPE | SDO1 yeast rescue | RAM inhibit | BB579 growth dn
N#CCCN(C(=O)COC(=O)c1ccc(CNS(=O)(=O)c2ccc(F)c(Cl)c2)cc1)c1ccc(F)cc1 | -5.3 | 22.5 | 0.75 | 11.1* | -23.5
O=c1[nH]ncn1-c1cccc(C(F)(F)F)c1 | -14.1 | 3.3 | 1.44 | 0.1 | -26.7
CCOCc1c(C(=O)OCC(=O)Nc2ccc(C)c(S(=O)(=O)N(C)C)c2)oc2ccccc12 | -4.3 | 2.9 | -0.39 | 8.7* | -46.8
Cc1cc(C)n(C(=O)C(C)N2C(=O)c3ccccc3C2=O)n1 (centres undefined) | -4.9 | 38.6* | -0.16 | 1.6 | -26.7
Cc1oc(-c2ccc3c(c2)OCCO3)cc1C(=O)O | nt | 13.9 | 0.23 | -0.1 | 89.8*
Cc1cc(/C=N/n2cnnc2)c(C)n1-c1ccc(OCc2ccc(Cl)cc2)cc1 | -7.1 | 47.7* | -1.52 | 0.9 | 7.8
CN(C)c1ccc(/C=C2\CCC/C(=C\c3ccccc3)C2=O)cc1 | 3.0 | 8.2 | -0.57 | 9.0* | -37.0
Clc1ccc2nnnc(-c3ccccc3)c2c1 | 2.5 | 8.4 | -2.29 | -0.1 | 45.5*
Cc1c(Br)cc(C(=O)NCc2ccco2)c(C)c1C | 13.2 | 102.8* | -0.57 | 2.2 | -11.1
Cc1ccc(NC(=S)N(Cc2ccco2)C2CCN(C(C)C)CC2)cc1 | 1.2 | 38.6* | 0.39 | -0.3 | -50.7
C=CCn1c(SCC(=O)O)nc2sc(CC)cc2c1=O | nt | nt | nt | 1.8 | nt
CCC1(c2ccc(F)cc2)NC(=O)N(CC(=O)c2ccc[nH]2)C1=O (centres undefined) | -10.5 | 30.1* | 0.66 | 1.4 | -48.2
Cn1c(C(=O)NCC2CCCO2)cc2oc3ccccc3c21 (centres undefined) | -27.8 | 10.9 | -0.84 | 0.4 | -6.1
CCc1cc2c(cc(C(=O)O)n2C)s1 | -6.1 | 3.5 | 0.22 | -0.6 | 57.8*
CCN(CC)S(=O)(=O)c1cc(NS(=O)(=O)c2cc(Cl)ccc2Cl)ccc1C | 19.5 | 11.2 | -1.06 | 11.1* | -38.4
Cc1ccc(S(=O)(=O)CNC(=S)c2cccc(Cl)c2)cc1 | -5.8 | 43.2* | -0.95 | -0.4 | 11.0
CCc1ccc(/C=C2\SC(=S)N(CCC(=O)NC3=NCCS3)C2=O)cc1 | nt | nt | nt | 9.3* | nt
O=C(C1CCC(=O)N1Cc1ccccc1Cl)N1CCN(c2cccc(Cl)c2)CC1 (centres undefined) | -21.5 | 2.8 | -0.62 | 0.9 | -41.9
CC(C)NS(=O)(=O)c1ccc(NC(=S)NC(=O)c2ccc(-c3ccccc3)cc2)cc1 | -6.5 | 43.5* | -0.29 | 3.8 | -26.2
CC(CCc1ccccc1)NC(=O)CCCCCNc1nc(=S)[nH]c2ccccc12 (centres undefined) | nt | nt | nt | 1.6 | nt
CC(=O)c1c(C)oc2c1C(=O)c1ccccc1C2=O | -7.0 | 10.8 | -2.05 | 0.0 | 62.5*
CCC/C=N/NC(=O)c1ccccc1O | nt | nt | nt | 0.4 | nt
CCOC(=O)c1ccc(N=Nc2c(C)c(C#N)c(O)[nH]c2=O)cc1 | nt | nt | nt | 1.6 | nt
COc1ccc(C(C)=O)cc1COC(=O)c1cccnc1SC | nt | nt | nt | 2.9 | nt
CC(=O)Nc1ccc(S(=O)(=O)NNC(=O)COc2cc(C)ccc2C(C)C)cc1 | -15.2 | 54.0* | -0.01 | 1.2 | -22.4
SMILES | Yeast lifespan up | Measles CPE | SDO1 yeast rescue | RAM inhibit | BB579 growth dn
Cc1ccc(Nc2nc(/N=C/NO)n[nH]2)cc1C | nt | nt | nt | 2.3 | nt
CCN1/C(=C\C=C(C(C)=O)C(C)=O)Sc2ccccc21 | nt | nt | nt | 1.2 | nt
O=C(Cc1csc(Nc2nc(=S)[nH]c3ccccc23)n1)N1CCN(c2cccc(C(F)(F)F)c2)CC1 | nt | nt | nt | 5.0 | nt
CCCOc1ccc(C2NC(=S)NC(c3ccccc3)=C2C(=O)Nc2ccc(C)cc2)cc1OC (centres undefined) | -3.1 | 6.3 | 1.21 | 1.0 | -10.8
Cc1cc(-c2nnc(CCC(=O)N3CCN(Cc4cccnc4)CC3)o2)c(C)o1 | nt | nt | nt | -0.3 | nt
Cc1ccccc1Cn1cc(S(=O)(=O)CC(=O)Nc2nccs2)c2ccccc21 | -2.5 | 5.1 | -0.58 | 8.4* | -36.4
O=C1CNC(=O)/C1=C/c1ccccc1 | 29.4* | 7.0 | 0.8 | -1.0 | -51.6
CC(=O)c1sc2nc(-c3ccc(C)cc3)c3c(c2c1N)CCCC3 | -1.4 | 20.6 | -0.9 | 2.2 | -28.5
COc1ccc(NS(=O)(=O)c2ccc3c(c2)Cc2ccccc2-3)cn1 | -2.5 | 2.4 | -2.25 | 2.8 | -41.1
COc1ccc(/C=N/Nc2snc(SC)c2C#N)cc1OC | -24.3 | 44.2* | 1.02 | 3.0 | -40.2
